≈ marks a conversion by molar mass, not a printed value. Ends that are not written are not given here.
Assays:
[1] = test system: S. aureus DA29677 (cycled with LL-37); experiment: MIC of antibiotics by Etest; format: cell-based; conditions: Staphylococcus aureus
Method in brief: (§1)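 Strains were grown overnight with shaking at 37°C in Mueller–Hinton II broth and diluted to ∼10⁸ cfu/mL in the same broth. They were swabbed onto Mueller–Hinton II agar, an antibiotic Etest strip was applied, and plates were incubated at 37°C for 18–20 h. MIC is the lowest concentration with no visible growth, taken as the consensus of ≥2 independent determinations. Increases over WT were graded 2–5-fold or >5-fold, and EUCAST v5.0 breakpoints were used.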

[2] = test system: S. aureus DA29680 (cycled with LL-37); experiment: MIC of antibiotics by Etest; format: cell-based; conditions: Staphylococcus aureus
Method in brief: as §1

[3] = test system: S. aureus DA30557 (cycled with WGH); experiment: MIC of antibiotics by Etest; format: cell-based, Staphylococcus aureus; conditions: for MIC: Staphylococcus aureus
Method in brief: as §1

[4] = test system: S. aureus DA30559 (cycled with WGH); experiment: MIC of antibiotics by Etest; format: cell-based; conditions: Staphylococcus aureus
Method in brief: as §1

[5] = test system: S. aureus DA36424 (cycled with LL-37 and WGH); experiment: MIC of antibiotics by Etest; format: cell-based; conditions: Staphylococcus aureus
Method in brief: as §1

[6] = test system: S. aureus DA35920 (cycled with PR-39); experiment: MIC of antibiotics by Etest; format: cell-based; conditions: Staphylococcus aureus
Method in brief: as §1

[7] = test system: S. aureus DA37296 (cycled with PR-39); experiment: MIC of antibiotics by Etest; format: cell-based; conditions: Staphylococcus aureus
Method in brief: as §1

S. aureus DA36424 = experiment: Bacterial cell survival assay with human defensins; format: cell-based, Staphylococcus aureus; conditions: strain DA36424; 10 μM peptide, NaPB pH 7.4, exponential phase cells, 37°C, 2 h
S. aureus DA28823 (WT) = experiment: MIC of antibiotics by Etest; format: cell-based; conditions: Staphylococcus aureus
Method in brief: as §1

[8] = test system: S. aureus DA30560 (cycled with no peptide); experiment: MIC of antibiotics by Etest; format: cell-based; conditions: Staphylococcus aureus
Method in brief: as §1

[9] = test system: seven AMP-resistant S. aureus mutants; experiment: MIC of antibiotics by Etest, summary over mutants; format: cell-based, Staphylococcus aureus; conditions: Mueller–Hinton medium; for number of AMP-resistant mutants with reduced/diminished susceptibility: of seven mutants
Method in brief: as §1

S. aureus DA29677 = experiment: Bacterial cell survival assay with human defensins; format: cell-based, Staphylococcus aureus; conditions: strain DA29677, NaPB pH 7.4, exponential phase cells, 37°C, 2 h
Method in brief: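 Exponential-phase cells: overnight TSB culture diluted 1:100 in pre-warmed TSB, shaken 2 h at 37°C, washed once and resuspended in 10 mM sodium phosphate pH 7.4. Diluted to 0.69−4.7 × 10⁴ cfu/mL and exposed to hBD3 at 1 μM or other β-defensins at 10 μM, shaking in a sealed humidified container at 37°C for 2 h. Cells were plated on TSA for cfu. % survival = cfu with peptide/cfu without peptide × 100. Detection limit 1% survival. Mean ± SEM of ≥3 independent determinations.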

Solubility limit in MIEM = format: physicochemical; conditions: in MIEM (mammalian ionic environment medium, without NaCl, pH 7.4)

## C[C@H]1c2cccc(O)c2C(=O)C2=C(O)[C@]3(O)C(=O)C(C(N)=O)=C(O)[C@@H](N(C)C)[C@@H]3[C@@H](O)[C@@H]21 [DOX, doxycycline]
[1]
  MIC: 0.125 µg/mL
[2]
  MIC: 0.094 µg/mL
[3]
  MIC: 0.094 µg/mL
[4]
  MIC: 0.125 µg/mL
[5]
  MIC: 0.25 µg/mL
[6]
  MIC: 0.094 µg/mL
[7]
  MIC: 0.125 µg/mL

## AFTCHCRRSCYSTEYSYGTCTVMGINHRFCCL (bicyclic or more) [HNP6]
S. aureus DA36424
  bacterial survival after defensin exposure, relative to WT (in words): significantly reduced survival

## CN[C@H](CC(C)C)C(=O)N[C@H]1C(=O)N[C@@H](CC(N)=O)C(=O)N[C@H]2C(=O)N[C@H]3C(=O)N[C@H](C(=O)N[C@H](C(=O)O)c4cc(O)cc(O)c4-c4cc3ccc4O)[C@H](O)c3ccc(c(Cl)c3)Oc3cc2cc(c3O[C@@H]2O[C@H](CO)[C@@H](O)[C@H](O)[C@H]2O[C@H]2C[C@](C)(N)[C@H](O)[C@H](C)O2)Oc2ccc(cc2Cl)[C@H]1O [VAN, vancomycin]
S. aureus DA28823 (WT)
  MIC: 1.5 µg/mL
[8]
  MIC: 1.5 µg/mL
[1]
  MIC: 2 µg/mL
[2]
  MIC: 2 µg/mL
[3]
  MIC: 2 µg/mL
[4]
  MIC: 1.5 µg/mL
[5]
  MIC: 2 µg/mL
[6]
  MIC: 2 µg/mL
[7]
  MIC: 2 µg/mL
[9]
  susceptibility of all seven AMP-resistant mutants relative to WT (in words): little to no change in susceptibility

## teicoplanin [TEC]
[9]
  susceptibility of all seven AMP-resistant mutants relative to WT (in words): diminished susceptibility

## CCO/N=C(\C(=O)N[C@@H]1C(=O)N2C(C(=O)[O-])=C(Sc3nc(-c4cc[n+](C)cc4)cs3)CS[C@H]12)c1nsc(N)n1 [CFT, ceftaroline]
S. aureus DA28823 (WT)
  MIC: 0.25 µg/mL
[8]
  MIC: 0.25 µg/mL
[1]
  MIC: 0.19 µg/mL
[2]
  MIC: 0.25 µg/mL
[3]
  MIC: 0.38 µg/mL
[4]
  MIC: 0.38 µg/mL
[5]
  MIC: 0.38 µg/mL
[6]
  MIC: 0.19 µg/mL
[7]
  MIC: 0.25 µg/mL

## CN(C)[C@@H]1C(O)=C(C(N)=O)C(=O)[C@@]2(O)C(O)=C3C(=O)c4c(O)cccc4[C@@](C)(O)[C@H]3C[C@@H]12 [TET, tetracycline]
S. aureus DA28823 (WT)
  MIC: 0.094 µg/mL
[8]
  MIC: 0.094 µg/mL
[1]
  MIC: 0.19 µg/mL
[2]
  MIC: 0.25 µg/mL
[3]
  MIC: 0.25 µg/mL
[4]
  MIC: 0.19 µg/mL
[5]
  MIC: 0.25 µg/mL
[6]
  MIC: 0.125 µg/mL
[7]
  MIC: 0.19 µg/mL
[9]
  number of AMP-resistant mutants with reduced/diminished susceptibility: six of seven

## polymyxin B [PMB]
[9]
  number of AMP-resistant mutants with reduced/diminished susceptibility: three of seven

## CC(=O)NC[C@H]1CN(c2ccc(N3CCOCC3)c(F)c2)C(=O)O1 [LZD, linezolid]
S. aureus DA28823 (WT)
  MIC: 2 µg/mL
[8]
  MIC: 2 µg/mL
[1]
  MIC: 1.5 µg/mL
[2]
  MIC: 1.5 µg/mL
[3]
  MIC: 2 µg/mL
[4]
  MIC: 1 µg/mL
[5]
  MIC: 2 µg/mL
[6]
  MIC: 1 µg/mL
[7]
  MIC: 2 µg/mL

## CNC(C)C1CCC(N)C(OC2C(N)CC(N)C(OC3OCC(C)(O)C(NC)C3O)C2O)O1 (centres unmarked) [GEN, gentamicin]
S. aureus DA28823 (WT)
  MIC: 0.125 µg/mL
[8]
  MIC: 0.125 µg/mL
[1]
  MIC: 0.094 µg/mL
[2]
  MIC: 0.094 µg/mL
[3]
  MIC: 1 µg/mL
[3]; strain DA30557 (passaged with WGH), relative to WT, Etest
  increase in MIC: 8 fold
[4]
  MIC: 0.38 µg/mL
[5]
  MIC: 0.19 µg/mL
[6]
  MIC: 0.25 µg/mL
[7]
  MIC: 0.5 µg/mL
[9]
  number of AMP-resistant mutants with reduced/diminished susceptibility: Four of seven

## CO[C@H]1/C=C/O[C@@]2(C)Oc3c(C)c(O)c4c(O)c(c(/C=N/N5CCN(C)CC5)c(O)c4c3C2=O)NC(=O)/C(C)=C\C=C\[C@H](C)[C@H](O)[C@@H](C)[C@@H](O)[C@@H](C)[C@H](OC(C)=O)[C@@H]1C [RIF, rifampicin]
S. aureus DA28823 (WT)
  MIC: 0.012 µg/mL
[8]
  MIC: 0.012 µg/mL
[1]
  MIC: 0.008 µg/mL
[2]
  MIC: 0.012 µg/mL
[3]
  MIC: 0.012 µg/mL
[4]
  MIC: 0.016 µg/mL
[5]
  MIC: 0.012 µg/mL
[6]
  MIC: 0.016 µg/mL
[7]
  MIC: 0.008 µg/mL

## O=C(N[C@H](CO)[C@H](O)c1ccc([N+](=O)[O-])cc1)C(Cl)Cl [CHL, chloramphenicol]
S. aureus DA28823 (WT)
  MIC: 4 µg/mL
[8]
  MIC: 4 µg/mL
[1]
  MIC: 6 µg/mL
[2]
  MIC: 4 µg/mL
[3]
  MIC: 4 µg/mL
[4]
  MIC: 4 µg/mL
[5]
  MIC: 4 µg/mL
[6]
  MIC: 3 µg/mL
[7]
  MIC: 6 µg/mL

## CCC[C@@H]1C[C@@H](C(=O)N[C@@H]([C@H]2O[C@H](SC)[C@H](O)[C@@H](O)[C@H]2O)[C@H](C)Cl)N(C)C1 [CLI, clindamycin]
S. aureus DA28823 (WT)
  MIC: 0.094 µg/mL
[8]
  MIC: 0.094 µg/mL
[1]
  MIC: 0.047 µg/mL
[2]
  MIC: 0.094 µg/mL
[3]
  MIC: 0.064 µg/mL
[4]
  MIC: 0.064 µg/mL
[5]
  MIC: 0.125 µg/mL
[6]
  MIC: 0.094 µg/mL
[7]
  MIC: 0.125 µg/mL

## CC[C@H]1OC(=O)[C@H](C)[C@@H](O[C@H]2C[C@@](C)(OC)[C@@H](O)[C@H](C)O2)[C@H](C)[C@@H](O[C@@H]2O[C@H](C)C[C@H](N(C)C)[C@H]2O)[C@](C)(O)C[C@@H](C)C(=O)[C@H](C)[C@@H](O)[C@]1(C)O [ERY, erythromycin]
S. aureus DA28823 (WT)
  MIC: 0.19 µg/mL
[8]
  MIC: 0.19 µg/mL
[1]
  MIC: 0.19 µg/mL
[2]
  MIC: 0.19 µg/mL
[3]
  MIC: 0.125 µg/mL
[4]
  MIC: 0.125 µg/mL
[5]
  MIC: 0.25 µg/mL
[6]
  MIC: 0.38 µg/mL
[7]
  MIC: 0.38 µg/mL
[9]
  number of AMP-resistant mutants with reduced/diminished susceptibility: two of seven

## DHYNCVSSGGQCLYSACPIFTKIQGTCYRGKAKCCK (also: bicyclic or more (positions not given here)) [hBD1]
S. aureus DA29677; 10 μM peptide
  resistance to human β-defensin, relative to WT (in words): increased resistance

## CC[C@H](C)[C@H](NC(=O)[C@H](CCCCN)NC(=O)[C@H](CCC(=O)O)NC(=O)[C@H](CCCCN)NC(=O)[C@H](CO)NC(=O)[C@H](CCCCN)NC(=O)[C@H](CCCNC(=N)N)NC(=O)[C@H](Cc1ccccc1)NC(=O)[C@H](Cc1ccccc1)NC(=O)[C@H](CC(=O)O)NC(=O)CNC(=O)[C@H](CC(C)C)NC(=O)[C@@H](N)CC(C)C)C(=O)NCC(=O)N[C@@H](CCCCN)C(=O)N[C@@H](CCC(=O)O)C(=O)N[C@@H](Cc1ccccc1)C(=O)N[C@@H](CCCCN)C(=O)N[C@@H](CCCNC(=N)N)C(=O)N[C@H](C(=O)N[C@H](C(=O)N[C@@H](CCC(N)=O)C(=O)N[C@@H](CCCNC(=N)N)C(=O)N[C@H](C(=O)N[C@@H](CCCCN)C(=O)N[C@@H](CC(=O)O)C(=O)N[C@@H](Cc1ccccc1)C(=O)N[C@@H](CC(C)C)C(=O)N[C@@H](CCCNC(=N)N)C(=O)N[C@@H](CC(N)=O)C(=O)N[C@@H](CC(C)C)C(=O)N[C@H](C(=O)N1CCC[C@H]1C(=O)N[C@@H](CCCNC(=N)N)C(=O)N[C@H](C(=O)N[C@@H](CCC(=O)O)C(=O)N[C@@H](CO)C(=O)O)[C@@H](C)O)C(C)C)[C@@H](C)CC)C(C)C)[C@@H](C)CC [LL-37]
Solubility limit in MIEM
  solubility limit: ~550 µg/mL (≈ 122 µM)

## GIGDPVTCLKSGAICHPVFCPRRYKQIGTCGLPGTKCCKKP (also: bicyclic or more (positions not given here)) [hBD2]
S. aureus DA29677; 10 μM peptide
  resistance to human β-defensin, relative to WT (in words): increased resistance

## GIINTLQKYYCRVRGGRCAVLSCLPKEEQIGKCSTRGRKCCRRKK (also: bicyclic or more (positions not given here)) [hBD3]
S. aureus DA29677; 1 μM peptide
  resistance to human β-defensin, relative to WT (in words): increased resistance

## CN(C)c1cc(NC(=O)CNC(C)(C)C)c(O)c2c1C[C@H]1C[C@H]3[C@H](N(C)C)C(O)=C(C(N)=O)C(=O)[C@@]3(O)C(O)=C1C2=O [TGC, tigecycline]
S. aureus DA28823 (WT)
  MIC: 0.094 µg/mL
[8]
  MIC: 0.094 µg/mL
[1]
  MIC: 0.094 µg/mL
[2]
  MIC: 0.19 µg/mL
[3]
  MIC: 0.094 µg/mL
[4]
  MIC: 0.094 µg/mL
[5]
  MIC: 0.19 µg/mL
[6]
  MIC: 0.125 µg/mL
[7]
  MIC: 0.125 µg/mL
[9]
  number of AMP-resistant mutants with reduced/diminished susceptibility: two of seven

From PMC5161045 (Journal of Antimicrobial Chemotherapy, 2016)
